Results published in publication PMC4828974 (Cancer research, 2015).

Columns and labels:
CYFIP1 [1] = molecular target: CYFIP1 (Homo sapiens, UniProt Q7L576); experiment: Avidin-biotin pull down with biotinylated stapled peptides, western blot; format: binding; details: 2.5 µM versus 10 µM biotinylated peptide, MDA-MB-231 cells
How it was run: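 MDA-MB-231 cells exposed to biotin-labelled stapled test peptides at 2.5 or 10 µM, with biotinylated scrambled peptides as controls. Lysates incubated overnight at 4 °C with immobilised avidin resin. Pulled-down material resolved by SDS-PAGE and western blotted for CYFIP1.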

WASF3-CYFIP1 complex = WASF3-CYFIP1 complex (Homo sapiens, UniProt Q7L576); experiment: Immunoprecipitation of WASF3, western blot for CYFIP1; format: cell-based; details: MDA-MB-231 cells treated with peptide, IP of WASF3
[2] = test system: breast or prostate cancer cells; experiment: MTS cell proliferation assay; format: cell-based; details: 10 µM, over 24 hours
[3] = test system: breast and prostate cell lines; experiment: Scratch wound; format: cell-based; details: scratch wound assay, compared with DMSO and scrambled peptide
[4] = test system: breast and prostate cancer cells; experiment: Transwell invasion assay; format: cell-based; details: for reduction of invasion potential: Transwell, 24 hours, 10 µM, compared with SCR peptides or DMSO; for dose dependence of suppression of cell invasion: high dose 10 µM versus low dose 2.5 µM
[5] = test system: WASF3 phosphorylation in MDA-MB-231 cells; experiment: WASF3 phosphorylation status; format: cell-based; details: for WASF3 phosphorylation levels: MDA-MB-231 cells in serum
How it was run: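 MDA-MB-231 cells were treated with stapled peptides, the scrambled control peptide, or the HSP90 inhibitor 17-AAG for comparison. WASF3 was immunoprecipitated, with IgG IP as the negative control. Immunoblots were probed with the PY20 antibody for phosphorylation and with WASF3 antibody for total protein.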

WASF3 = WASF3 protein levels by western blot; format: cell-based; details: MDA-MB-231 cells cultured in serum
CYFIP1 [6] = experiment: CYFIP1 protein levels by western blot; format: cell-based; details: 24 hours treatment
KISS1 = KISS1 levels by western blot; format: cell-based; details: MDA-MB-231 cells, compared with scrambled peptides
[7] = molecular target: Rac1/2 binding to the WASF3 complex (Homo sapiens, UniProt Q7L576); experiment: IP with WASF3 antibodies, western blot for Rac1/Rac2; format: cell-based; details: MDA-MB-231 cells
How it was run: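 MDA-MB-231 cells were left untreated or treated with stapled test peptides or a scrambled control peptide. Lysates were immunoprecipitated with anti-WASF3 antibody, and the immunocomplex was western blotted for Rac1 and Rac2.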

[8] = test system: WASF3 phosphorylation in MDA-MB-231 cells; details: inactivation of HSP90; cited from earlier work

CYFIP1 (Homo sapiens, UniProt Q7L576), sequence (Q7L576 whole entry): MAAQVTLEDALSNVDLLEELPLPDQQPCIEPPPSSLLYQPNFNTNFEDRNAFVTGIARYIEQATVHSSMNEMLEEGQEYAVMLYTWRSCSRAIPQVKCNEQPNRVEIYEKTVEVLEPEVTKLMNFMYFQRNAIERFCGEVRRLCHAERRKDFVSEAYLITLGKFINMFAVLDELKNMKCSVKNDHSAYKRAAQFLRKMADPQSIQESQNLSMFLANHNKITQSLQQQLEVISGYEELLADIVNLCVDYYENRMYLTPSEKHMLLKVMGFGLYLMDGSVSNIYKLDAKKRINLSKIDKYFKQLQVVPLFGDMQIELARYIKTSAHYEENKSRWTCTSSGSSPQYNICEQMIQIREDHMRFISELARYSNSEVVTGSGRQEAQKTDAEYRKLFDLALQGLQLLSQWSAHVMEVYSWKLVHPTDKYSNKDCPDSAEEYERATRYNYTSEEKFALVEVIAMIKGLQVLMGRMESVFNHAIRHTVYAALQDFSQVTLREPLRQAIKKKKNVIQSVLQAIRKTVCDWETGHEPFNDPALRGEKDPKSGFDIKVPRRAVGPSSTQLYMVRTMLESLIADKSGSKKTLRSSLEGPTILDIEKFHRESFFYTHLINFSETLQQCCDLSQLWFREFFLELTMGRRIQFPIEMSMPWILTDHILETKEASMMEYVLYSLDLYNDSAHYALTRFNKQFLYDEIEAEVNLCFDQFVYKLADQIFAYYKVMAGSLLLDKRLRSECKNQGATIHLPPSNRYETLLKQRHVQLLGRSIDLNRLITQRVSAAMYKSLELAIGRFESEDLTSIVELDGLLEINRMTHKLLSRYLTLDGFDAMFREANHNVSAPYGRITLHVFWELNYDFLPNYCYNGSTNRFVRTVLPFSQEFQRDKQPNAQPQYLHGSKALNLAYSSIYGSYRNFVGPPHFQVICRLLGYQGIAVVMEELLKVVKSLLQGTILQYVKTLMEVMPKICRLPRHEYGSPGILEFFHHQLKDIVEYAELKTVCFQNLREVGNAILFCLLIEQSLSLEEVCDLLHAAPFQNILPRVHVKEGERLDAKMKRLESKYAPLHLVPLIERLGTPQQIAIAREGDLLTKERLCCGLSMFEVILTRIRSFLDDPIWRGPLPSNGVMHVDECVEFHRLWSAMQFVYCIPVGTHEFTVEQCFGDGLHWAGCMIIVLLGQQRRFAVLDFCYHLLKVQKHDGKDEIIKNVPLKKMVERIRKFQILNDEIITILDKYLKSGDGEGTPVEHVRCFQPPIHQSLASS
WASF3-CYFIP1 complex, sequence (Q7L576 whole entry): as above
WASF3-CYFIP1 complex, sequence (Q9Y2A7 whole entry partner): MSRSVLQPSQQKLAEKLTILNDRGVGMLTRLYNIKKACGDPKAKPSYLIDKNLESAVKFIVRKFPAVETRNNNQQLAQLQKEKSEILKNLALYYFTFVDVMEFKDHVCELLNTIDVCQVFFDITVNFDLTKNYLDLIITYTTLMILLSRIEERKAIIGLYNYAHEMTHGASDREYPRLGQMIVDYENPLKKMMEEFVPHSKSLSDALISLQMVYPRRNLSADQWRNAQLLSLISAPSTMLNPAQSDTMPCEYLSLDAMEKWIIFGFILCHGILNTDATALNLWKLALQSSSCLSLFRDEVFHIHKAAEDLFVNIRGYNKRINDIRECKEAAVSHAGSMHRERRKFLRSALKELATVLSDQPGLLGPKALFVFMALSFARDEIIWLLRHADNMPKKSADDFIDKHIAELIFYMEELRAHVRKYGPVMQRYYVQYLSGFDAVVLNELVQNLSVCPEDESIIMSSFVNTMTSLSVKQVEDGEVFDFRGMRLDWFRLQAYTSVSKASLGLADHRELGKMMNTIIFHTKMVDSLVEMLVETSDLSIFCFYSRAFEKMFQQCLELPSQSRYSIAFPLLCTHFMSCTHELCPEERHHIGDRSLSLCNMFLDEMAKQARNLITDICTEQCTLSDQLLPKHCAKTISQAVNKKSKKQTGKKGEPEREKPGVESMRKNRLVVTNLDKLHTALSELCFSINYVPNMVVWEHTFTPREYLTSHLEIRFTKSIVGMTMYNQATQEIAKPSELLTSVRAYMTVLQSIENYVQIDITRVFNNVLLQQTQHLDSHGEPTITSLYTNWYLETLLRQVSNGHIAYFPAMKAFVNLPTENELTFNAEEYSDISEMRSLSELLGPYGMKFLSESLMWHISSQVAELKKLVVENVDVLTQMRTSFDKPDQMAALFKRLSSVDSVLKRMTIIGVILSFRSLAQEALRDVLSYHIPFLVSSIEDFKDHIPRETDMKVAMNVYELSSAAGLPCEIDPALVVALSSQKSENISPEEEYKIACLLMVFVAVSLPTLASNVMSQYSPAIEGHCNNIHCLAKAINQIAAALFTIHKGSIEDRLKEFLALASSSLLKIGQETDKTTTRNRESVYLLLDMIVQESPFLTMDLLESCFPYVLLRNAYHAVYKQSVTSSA
Rac1/2 binding to the WASF3 complex, sequence (Q7L576 whole entry): as the sequence (Q7L576 whole entry) above
Rac1/2 binding to the WASF3 complex, sequence (Q9Y2A7 whole entry partner): as the sequence (Q9Y2A7 whole entry partner) above

Row | Compound | concentration dependence of CYFIP1 pull down (CYFIP1 [1]) | CYFIP1 in the WASF3 immunocomplex (WASF3-CYFIP1 complex) | cell proliferation [2] | migration potential / cell motility [3] | reduction of invasion potential [4] | dose dependence of suppression of cell invasion [4] | WASF3 phosphorylation levels [5] | WASF3 protein levels (WASF3) | intracellular levels of WASF3 or CYFIP1 (CYFIP1 [6]) | KISS1 levels (KISS1) | Rac2 in the WASF3 IP [7] | WASF3 phosphoactivation [8] | suppression of WASF3 phosphorylation compared with 17-AAG ([5]; MDA-MB-231 cells)
1 | LEKKTN*TLA*IIRQL (sidechain bridge or staple) [WAHM2] | concentration-dependent | not present in the immunocomplex | no significant difference in cell proliferation | significant reduction in cell motility | 50–75% | dose-dependent effect | dramatic decrease in WASF3 phosphorylation levels | without a reduction in WASF3 protein levels | did not affect intracellular levels of either WASF3 or CYFIP1 | increased KISS1 levels |  |  | 
2 | SRA*LLI*TKIQNELK (sidechain bridge or staple) [SCR1] |  |  |  |  |  |  |  |  |  |  | present |  | 
3 | C=CCNC1=C2C[C@@H](C)C[C@H](OC)[C@H](O)[C@@H](C)/C=C(\C)[C@H](OC(N)=O)[C@@H](OC)/C=C\C=C(/C)C(=O)NC(=CC1=O)C2=O [17-AAG] |  |  |  |  |  |  |  |  |  |  |  | reduced WASF3 phosphoactivation | 
4 | LEK*TNS*LAKIIRQL (sidechain bridge or staple) [WAHM1] | concentration-dependent | not present in the immunocomplex | no significant difference in cell proliferation | significant reduction in cell motility | 50–75% | dose-dependent effect | dramatic decrease in WASF3 phosphorylation levels | without a reduction in WASF3 protein levels | did not affect intracellular levels of either WASF3 or CYFIP1 | increased KISS1 levels | could not be detected |  | more efficient than the 17-AAG HSP90 inhibitor
